HDAC3 inhib: HDAC3 deacetylase inhibitors, primary screen, biochemical, fluorescence, cell-free homogeneous. inhibition, % at 8.3 µM. recombinant HDAC3, fluorogenic peptide/trypsin coupled. actives 0.15% (n = 320,000). Histone deacetylase 3 (Homo sapiens), O15379; in the data active = inhibition above about 26%, passing the limit was not always enough
Arrestin-AP2 inh: inhibitors of beta-arrestin/AP2 binding, primary screen, biochemical, GPCR trafficking, flow cytometry; actives 0.31% (n = 340,000); inhibition, % at 10 µM; FITC-arrestin peptide / GST-AP2 beads; AP2 beta2 appendage carries R879A mutation; beta-arrestin 1 C-terminal peptide binding to AP2 beta2-adaptin appendage (human);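 active = inhibition above a set limit, near 3 SD of compounds lacking own fluorescence, cut at about 54% in these data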;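 note: plate controls were DMSO wells for no effect and 5 µM unlabelled arrestin peptide for full effect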
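System: GST-AP2 R879A bound to glutathione beads, E. coli-expressed. Also added: 50 nM FITC-arrestin peptide. Schedule: compound with beads 12 min RT, then probe 1 h RT. Signal: bead flow cytometry, FITC channel. Read-out basis: percent response.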
GASC-1 inh: inhibitors of GASC-1 histone demethylase, primary screen, biochemical, fluorescence, DELFIA europium; inhibition, % at 2.35 µM; AID 2099, 2009; GST-JMJD2C(1-420) H3K9me3 demethylation; actives 0.069% (n = 330,000); Lysine-specific demethylase 4C (Homo sapiens), Q9H3R0;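 active = more than half of a compound's replicate wells show inhibition beyond 50%, single wells judged on their own value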;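 note: signal counts dimethyl H3K9 product captured on neutravidin plate; 0% = median of DMSO wells and 100% = 0.3 times that DMSO median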
T cell modulator: modulators of CD8 T cell-vesicle binding, primary screen, mouse 2C CD8+ T cells, flow cytometry; response (vesicle binding), % at 7 µM; AID 2052, 2009; actives 0.068% (n = 330,000); 2C CD8+ T cell-vesicle binding; stronger effect = lower value;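 active = response, share of CD8 T cells binding vesicles, and their 90th percentile fluorescence all below set limits, cut at about 80% in these data, passing the limit was not always enough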;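 note: values below 100% mean blocked vesicle binding to the CD8+ T cells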
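Material: 2C TCR transgenic mouse naive CD8+ T cells, MACS-purified. Also added: QL9-charged Drosophila Ld/ICAM-1/B7-1 vesicles. Timing: binding 1.5 h at 37 °C. Measured by: high-throughput flow cytometry with anti-B7-1 and anti-CD8 staining. Read-out: percent CD8+ FL2 mean versus row control. Controls: Unloaded micro-vesicles (low), QL9 vesicles with 0.7% DMSO (high).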
LANA-H2B inh: blockers of LANA interaction with H2A/H2B – biochemical, FP readout, HTS, primary screen; AID 2629, 2010; inhibition, % (no concentration beside the values); actives 0.6% (n = 320,000); cell-free LANA-H2A/H2B peptide, fluorescence polarization; in the data active = inhibition mostly above about 10%, no sharp cut-off; inactive = mostly below about 6.7%
Pemphigus Ab inh: inhibitors of pemphigus antibody binding to DSG3, primary screen, biochemical, bead-based, flow cytometry, scFv-GFP; actives 0.48% (n = 310,000); DSG3-coupled beads, scFv-anti-DSG3-GFP binding; stronger effect = lower value; binding (percent of control), % at 10 µM; Desmoglein-3 (Homo sapiens), P32926;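 active = binding more than 3 SD below its plate's average and above zero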;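 note: hits lower antibody fragment binding to DSG3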
Arr-AP2 CP1: inhibitors of arrestin peptide binding to AP2, confirmation, biochemical, cherry pick 1, flow cytometry beads | GST-AP2 beads, FITC arrestin peptide binding; GST-fused beta2-adaptin appendage, R879A mutant | shares compounds with Arrestin-AP2 inh | AID 504908, 2011 | actives 2% (n = 1,300) | inhibition, % at 10 µM;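 active = inhibition above a set limit, roughly 3 SD of non-fluorescent compound noise, cut at about 38% in these data; inactive = inhibition at or below that limit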;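 note: loss of bead fluorescence from 50 nM FITC arrestin peptide bound to appendage; 0% = negative control wells and 100% = excess unlabelled arrestin peptide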
GST GSH counter: GST-fluorescein capture on glutathione beads, confirmation, artefact control for arrestin-AP2 inhibitor project, biochemical, cherry pick 1, flow cytometry. shares compounds with Arrestin-AP2 inh. GST-fluorescein binding to GSH beads, fluorescence, counter-screen. inhibition, % at 10 µM. actives 2% (n = 1,300). AID 588338, 2011;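 active = inhibition above 50%, about 3 SD of the inhibition seen with non-fluorescent compounds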;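 note: fluorescein maleimide labelled GST captured on 4 micron glutathione beads; higher means more loss of bead fluorescence from quenching or blocked binding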
Numbers without * were called inactive; i = inactive; . = no result shown. Rows were chosen to be rich in hits. Some 1.6% of all compounds tested hit in one or more screens of this group.

SMILES	HDAC3 inhib	Arrestin-AP2 inh	GASC-1 inh	T cell modulator	LANA-H2B inh	Pemphigus Ab inh	Arr-AP2 CP1	GST GSH counter
COc1cc(OC)c(NC(=O)CC(C)=O)cc1Cl	-7	4	-5	136	4	.	-6	-1
COc1ccc(NC(=O)CCCC(=O)c2ccccc2)cc1OC	-2	61*	0	22	6	92	-7	-7
CCN(CC(=O)Nc1ccc(NC(C)=O)cc1)C(=O)CCCc1c[nH]c2ccccc12	5	62*	10	310	5	.	-4	-5
Nc1ccc(CCc2nc3ccccc3o2)cc1	0	-5	3	220	4	83	.	.
O=C(NCCc1ccc(S(=O)(=O)N2CCCC2)cc1)c1cccs1	0	87*	-6	206	3	102	1	1
CCc1nn(CC(=O)NCCCN2CCN(CC)CC2)c(=O)c2cc3occc3n12	3	10	1	855	-7	101	.	.
CC(C)Cc1nnc(NC(=O)CCC(=O)NC2CCCc3ccccc32)s1 (stereo not drawn)	6	-5	-4	144	-10	109	.	.
CC(NC(=O)COC(=O)c1c[nH]c2ccccc12)c1ccccc1 (stereo not drawn)	0	-5	5	485	1	93	.	.
COc1ccc(NC(=O)c2ccc(S(=O)(=O)C(F)F)cc2)c(OC)c1	2	60*	2	259	5	105	0	-7
CCCCn1c(=N)n(CCOc2ccc(C)cc2)c2ccccc21	3	73*	-16	185	-1	138	-4	-3
CCN(CC)Cc1c(C(=O)N/N=C/c2c(Cl)cccc2Cl)nnn1-c1nonc1N	3	-15	-12	218	4	.	.	.
N#Cc1cccc(-n2nnnc2-c2ccc3c(c2)OCO3)c1	-2	70*	22	298	3	53	-7	-10
CCOc1cccc(OCCCNCCCOC)c1	-6	93*	13	226	4	105	4	-6
CCOc1cc(/C=C2\SC(N)=NC2=O)ccc1O	3	61*	-39	179	-1	110	-6	-1
CC(=O)Nc1c(C)nn(-c2ccc([N+](=O)[O-])cc2)c1C	2	54*	-18	488	-4	103	-3	-10
COc1ccc(-c2nn(-c3ccccc3)cc2/C=C(\C#N)S(=O)(=O)c2ccccc2)cc1OC	-18	78*	-1	305	2	122	22	-3
CCOC(=O)N1CCN(C(=O)c2cc(COc3c(F)cccc3F)on2)CC1	-3	1	10	268	-1	107	.	.
CC(C)(C)C(=O)Nc1nc(-c2ccccc2)ns1	-4	2	-2	324	-6	104	.	.
Cc1c(Cc2ccccc2)c(=O)n2c([nH]c3ccccc32)c1C#N	-3	1	0	326	4	104	.	.
O=c1c2ccccc2[nH]c2ccc(F)cc12	-20	-23	16	364	-6	100	.	.
CCc1ccc(NC(=O)C2CCN(S(=O)(=O)c3c(C)noc3/C=C/N(C)C)CC2)cc1	2	55*	16	126	-5	102	4	-8
Cc1cccc(NC(=O)Nc2cnccn2)c1C	5	-5	9	257	-2	111	-8	-5
